How the values were obtained:
[1] = molecular target: Tyrosine-protein kinase receptor UFO (Homo sapiens) (UniProt P30530); experiment: Inhibition of human AXL (497 to 821 amino acid residues) assessed as enzyme activity at 10 uM by KINOMEScan assay expressed in bacterial system assessed as enzyme activity at 10 uM by KINOMEScan assay; set-up: scale not given: the % may be the effect or the level left
Method in brief: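 Commercial KINOMEscan binding screen across a 100-kinase panel, test compound at 10 μM. Primary-screen binding interactions reported as % Ctrl = (test compound signal − positive control signal)/(negative control signal − positive control signal) × 100. Lower values indicate stronger hits.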

[2] = molecular target: Ribosomal protein S6 kinase alpha-2 (Homo sapiens) (UniProt Q15349); experiment: Inhibition of human RSK2 Kin.Dom.1-N-terminal (1 to 394 amino acid residues) assessed as enzyme activity at 10 uM by KINOMEScan assay; set-up: scale not given: the % may be the effect or the level left
Method in brief: (§1)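 Single-concentration competition binding screen (KINOMEscan) across a 100-kinase panel at 10 μM. Primary binding read-out is reported as % of control: (test signal − positive-control signal)/(negative-control signal − positive-control signal) × 100. Lower values indicate stronger binding.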

[3] = molecular target: Cyclin-dependent kinase 7 (Homo sapiens) (UniProt P50613); experiment: Inhibition of full length human CDK7 assessed as enzyme activity at 10 uM by KINOMEScan assay; set-up: scale not given: the % may be the effect or the level left
Method in brief: (§2)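 Competition binding screen on a 100-kinase KINOMEscan panel, compound tested at a single 10 μM concentration. Primary binding read-out expressed as % Ctrl = (test compound signal − positive control signal)/(negative control signal − positive control signal) × 100, with lower values meaning stronger binding.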

[4] = molecular target: Inhibitor of nuclear factor kappa-B kinase subunit alpha (Homo sapiens) (UniProt O15111); experiment: Inhibition of full length human IKK-alpha assessed as enzyme activity at 10 uM by KINOMEScan assay; set-up: scale not given: the % may be the effect or the level left; method in brief: as §2
[5] = molecular target: Receptor-type tyrosine-protein kinase FLT3 (Homo sapiens) (UniProt P36888); experiment: Inhibition of human FLT3 (646 to 1225 amino acid residues) assessed as enzyme activity at 10 uM by KINOMEScan assay expressed in bacterial system assessed as enzyme activity at 10 uM by KINOMEScan assay; set-up: scale not given: the % may be the effect or the level left; method in brief: as §2
[6] = molecular target: Cyclin-dependent kinase 3 (Homo sapiens) (UniProt Q00526); experiment: Inhibition of full length human CDK3 expressed in bacterial system assessed as enzyme activity at 10 uM by KINOMEScan assay; set-up: scale not given: the % may be the effect or the level left; method in brief: as §2
[7] = molecular target: Serine/threonine-protein kinase pim-3 (Homo sapiens) (UniProt Q86V86); experiment: Inhibition of human PIM3 (16 to 317 amino acid residues) expressed in bacterial system assessed as enzyme activity at 10 uM by KINOMEScan assay; set-up: scale not given: the % may be the effect or the level left; method in brief: as §1
[8] = molecular target: Cyclin-dependent kinase 16 (Homo sapiens) (UniProt Q00536); experiment: Inhibition of human PCTK1 (160 to 474 amino acid residues) assessed as enzyme activity at 10 uM by KINOMEScan assay; set-up: scale not given: the % may be the effect or the level left
Method in brief: (§3)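 Commercial KINOMEscan binding panel of 100 kinases, test compound at 10 μM. Results are primary-screen binding interactions expressed as % Ctrl = (test compound signal − positive control signal)/(negative control signal − positive control signal) × 100. Lower % Ctrl means stronger binding.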

[9] = molecular target: Mitogen-activated protein kinase 9 (Homo sapiens) (UniProt P45984); experiment: Inhibition of full length human JNK2 assessed as enzyme activity at 10 uM by KINOMEScan assay; set-up: scale not given: the % may be the effect or the level left; method in brief: as §2
[10] = molecular target: Serine/threonine-protein kinase B-raf (Homo sapiens) (UniProt P15056); experiment: Inhibition of human BRAF (429 to 741 amino acid residues) assessed as enzyme activity at 10 uM by KINOMEScan assay; set-up: scale not given: the % may be the effect or the level left; method in brief: as §2
[11] = molecular target: Serine/threonine-protein kinase pim-2 (Homo sapiens) (UniProt Q9P1W9); experiment: Inhibition of PIM2 (unknown origin)
[12] = molecular target: Serine/threonine-protein kinase PAK 4 (Homo sapiens) (UniProt O96013); experiment: Inhibition of human PAK4 (144 to 438 amino acid residues) expressed in bacterial system assessed as enzyme activity at 10 uM by KINOMEScan assay; set-up: scale not given: the % may be the effect or the level left; method in brief: as §1
[13] = molecular target: Dual specificity mitogen-activated protein kinase kinase 1 (Homo sapiens) (UniProt Q02750); experiment: Inhibition of full length human MEK1 assessed as enzyme activity at 10 uM by KINOMEScan assay; set-up: scale not given: the % may be the effect or the level left; method in brief: as §2
[14] = molecular target: cAMP-dependent protein kinase catalytic subunit alpha (Homo sapiens) (UniProt P17612); experiment: Inhibition of human PKAC-alpha (10 to 351 amino acid residues) expressed in bacterial system assessed as enzyme activity at 10 uM by KINOMEScan assay; set-up: scale not given: the % may be the effect or the level left; method in brief: as §1
[15] = tested on: Epidermal growth factor receptor (Homo sapiens), P00533 [L858R]; experiment: Inhibition of human EGFR L858R mutant (669 to 1011 amino acid residues) assessed as enzyme activity at 10 uM by KINOMEScan assay expressed in bacterial system assessed as enzyme activity at 10 uM by KINOMEScan assay; set-up: scale not given: the % may be the effect or the level left; method in brief: as §3
[16] = molecular target: High affinity nerve growth factor receptor (Homo sapiens) (UniProt P04629); experiment: Inhibition of human TRKA (475 to 790 amino acid residues) assessed as enzyme activity at 10 uM by KINOMEScan assay; set-up: scale not given: the % may be the effect or the level left; method in brief: as §3
[17] = molecular target: T1, Serine/threonine-protein kinase pim-1 (Homo sapiens, UniProt P11309); experiment: Inhibition of recombinant human Pim1
Target sequence in this assay (P11309 whole entry): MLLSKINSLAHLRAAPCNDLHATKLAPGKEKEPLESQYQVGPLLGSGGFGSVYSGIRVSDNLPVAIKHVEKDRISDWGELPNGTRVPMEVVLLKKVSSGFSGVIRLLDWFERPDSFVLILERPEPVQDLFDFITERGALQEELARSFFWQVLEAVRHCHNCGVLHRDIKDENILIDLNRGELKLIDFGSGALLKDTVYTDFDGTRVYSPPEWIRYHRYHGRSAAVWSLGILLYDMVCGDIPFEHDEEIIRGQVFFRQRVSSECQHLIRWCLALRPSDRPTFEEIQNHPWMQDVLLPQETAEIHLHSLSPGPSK

[18] = molecular target: T1, Serine/threonine-protein kinase pim-1; experiment: Share of MOE computational kinase hits for Pim family
Target sequence in this assay (P11309 whole entry, looked up): as the sequence (P11309 whole entry) above

[19] = molecular target: Serine/threonine-protein kinase PLK4 (Homo sapiens) (UniProt O00444); experiment: Inhibition of human PLK4 (1 to 273 amino acid residues) assessed as enzyme activity at 10 uM by KINOMEScan assay; set-up: scale not given: the % may be the effect or the level left; method in brief: as §1
[20] = molecular target: Serine/threonine-protein kinase PLK3 (Homo sapiens) (UniProt Q9H4B4); experiment: Inhibition of human PLK3 (42 to 334 amino acid residues) assessed as enzyme activity at 10 uM by KINOMEScan assay; set-up: scale not given: the % may be the effect or the level left; method in brief: as §1
[21] = molecular target: Dual specificity tyrosine-phosphorylation-regulated kinase 1B (Homo sapiens) (UniProt Q9Y463); experiment: Inhibition of full length human DYRK1B expressed in bacterial system assessed as enzyme activity at 10 uM by KINOMEScan assay; set-up: scale not given: the % may be the effect or the level left; method in brief: as §2
[22] = molecular target: SRSF protein kinase 3 (Homo sapiens) (UniProt Q9UPE1); experiment: Inhibition of human SRPK3 (41 to 567 amino acid residues) expressed in bacterial system assessed as enzyme activity at 10 uM by KINOMEScan assay; set-up: scale not given: the % may be the effect or the level left; method in brief: as §1
[23] = molecular target: RAC-beta serine/threonine-protein kinase (Homo sapiens) (UniProt P31751); experiment: Inhibition of human Akt2 expressed in bacterial system assessed as enzyme activity at 10 uM by KINOMEScan assay; set-up: scale not given: the % may be the effect or the level left; method in brief: as §3
[24] = molecular target: Mast/stem cell growth factor receptor Kit (Homo sapiens) (UniProt P10721); experiment: Inhibition of human KIT (571 to 952 amino acid residues) expressed in bacterial system assessed as enzyme activity at 10 uM by KINOMEScan assay; set-up: scale not given: the % may be the effect or the level left; method in brief: as §3
[25] = tested on: Mast/stem cell growth factor receptor Kit (Homo sapiens), P10721 [D816V]; experiment: Inhibition of human KIT D816V mutant (571 to 952 amino acid residues) expressed in bacterial system assessed as enzyme activity at 10 uM by KINOMEScan assay; set-up: scale not given: the % may be the effect or the level left; method in brief: as §3

Sequence of Mast/stem cell growth factor receptor Kit (Homo sapiens) (P10721 whole entry, the tested form may be a part): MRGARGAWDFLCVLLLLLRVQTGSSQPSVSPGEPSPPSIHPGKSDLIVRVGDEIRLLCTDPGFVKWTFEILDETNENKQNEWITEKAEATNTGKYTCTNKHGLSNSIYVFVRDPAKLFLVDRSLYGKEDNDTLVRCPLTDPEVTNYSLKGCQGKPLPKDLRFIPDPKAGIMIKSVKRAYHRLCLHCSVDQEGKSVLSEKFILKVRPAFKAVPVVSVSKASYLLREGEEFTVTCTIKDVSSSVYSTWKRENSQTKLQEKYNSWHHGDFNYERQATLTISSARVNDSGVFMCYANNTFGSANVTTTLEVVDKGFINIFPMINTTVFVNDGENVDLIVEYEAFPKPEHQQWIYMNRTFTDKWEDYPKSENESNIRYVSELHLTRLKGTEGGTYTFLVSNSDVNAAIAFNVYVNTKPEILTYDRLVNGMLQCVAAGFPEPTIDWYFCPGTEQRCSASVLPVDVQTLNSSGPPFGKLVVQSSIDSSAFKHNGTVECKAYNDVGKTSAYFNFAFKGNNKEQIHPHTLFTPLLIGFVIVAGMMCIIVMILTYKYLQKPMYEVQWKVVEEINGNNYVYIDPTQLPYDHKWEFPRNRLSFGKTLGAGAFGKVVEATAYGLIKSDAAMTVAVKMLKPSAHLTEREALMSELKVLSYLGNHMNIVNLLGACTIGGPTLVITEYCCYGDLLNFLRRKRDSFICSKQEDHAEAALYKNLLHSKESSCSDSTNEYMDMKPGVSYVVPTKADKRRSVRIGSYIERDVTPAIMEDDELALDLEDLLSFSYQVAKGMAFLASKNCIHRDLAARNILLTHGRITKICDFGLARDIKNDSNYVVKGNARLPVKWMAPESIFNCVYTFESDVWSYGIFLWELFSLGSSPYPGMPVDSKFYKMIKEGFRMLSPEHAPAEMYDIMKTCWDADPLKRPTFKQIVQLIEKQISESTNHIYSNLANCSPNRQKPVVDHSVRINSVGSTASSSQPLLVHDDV
Sequence of Serine/threonine-protein kinase PLK4 (Homo sapiens) (O00444 whole entry, the tested form may be a part): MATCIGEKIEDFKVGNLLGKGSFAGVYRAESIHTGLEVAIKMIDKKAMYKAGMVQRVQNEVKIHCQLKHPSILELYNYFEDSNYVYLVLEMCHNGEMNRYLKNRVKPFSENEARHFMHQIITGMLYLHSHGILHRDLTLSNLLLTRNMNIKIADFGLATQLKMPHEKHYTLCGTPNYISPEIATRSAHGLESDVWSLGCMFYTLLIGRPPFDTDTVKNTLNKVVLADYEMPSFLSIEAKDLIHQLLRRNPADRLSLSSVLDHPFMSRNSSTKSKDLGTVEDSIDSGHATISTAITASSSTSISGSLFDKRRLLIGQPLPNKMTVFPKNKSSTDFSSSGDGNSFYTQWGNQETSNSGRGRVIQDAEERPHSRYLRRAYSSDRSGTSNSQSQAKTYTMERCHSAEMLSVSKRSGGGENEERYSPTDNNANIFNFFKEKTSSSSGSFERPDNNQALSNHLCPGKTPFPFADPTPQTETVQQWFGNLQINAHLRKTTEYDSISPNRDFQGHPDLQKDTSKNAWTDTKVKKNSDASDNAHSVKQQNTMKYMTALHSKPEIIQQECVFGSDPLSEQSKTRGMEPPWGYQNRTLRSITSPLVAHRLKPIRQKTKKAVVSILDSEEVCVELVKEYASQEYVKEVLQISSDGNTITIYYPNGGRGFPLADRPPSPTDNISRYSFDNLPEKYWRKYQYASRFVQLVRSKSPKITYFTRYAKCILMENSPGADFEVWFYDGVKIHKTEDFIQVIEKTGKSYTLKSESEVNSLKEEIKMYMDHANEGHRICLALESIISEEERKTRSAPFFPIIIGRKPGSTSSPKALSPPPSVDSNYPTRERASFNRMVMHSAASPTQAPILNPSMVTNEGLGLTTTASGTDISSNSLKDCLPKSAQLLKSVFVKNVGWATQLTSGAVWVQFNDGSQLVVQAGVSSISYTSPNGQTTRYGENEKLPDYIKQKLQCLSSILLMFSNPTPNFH
Sequence of Dual specificity tyrosine-phosphorylation-regulated kinase 1B (Homo sapiens) (Q9Y463 whole entry, looked up, the tested form may be a part): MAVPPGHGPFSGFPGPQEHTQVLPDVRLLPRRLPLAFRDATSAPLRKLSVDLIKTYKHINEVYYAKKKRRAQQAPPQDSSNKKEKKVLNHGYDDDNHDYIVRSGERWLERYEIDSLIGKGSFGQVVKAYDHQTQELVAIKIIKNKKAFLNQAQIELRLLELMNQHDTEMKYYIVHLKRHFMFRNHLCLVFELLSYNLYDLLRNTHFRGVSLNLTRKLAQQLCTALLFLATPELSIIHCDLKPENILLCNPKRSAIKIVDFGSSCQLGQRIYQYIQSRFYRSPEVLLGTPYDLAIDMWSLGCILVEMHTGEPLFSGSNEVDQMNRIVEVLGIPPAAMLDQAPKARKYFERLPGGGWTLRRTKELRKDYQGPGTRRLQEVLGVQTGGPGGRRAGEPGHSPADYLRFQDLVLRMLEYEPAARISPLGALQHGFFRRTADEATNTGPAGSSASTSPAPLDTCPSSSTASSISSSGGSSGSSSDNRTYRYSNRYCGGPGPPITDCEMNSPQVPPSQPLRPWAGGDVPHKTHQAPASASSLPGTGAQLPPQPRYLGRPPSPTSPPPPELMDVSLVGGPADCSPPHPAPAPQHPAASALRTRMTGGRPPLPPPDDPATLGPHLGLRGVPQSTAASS
Sequence of Mitogen-activated protein kinase 9 (Homo sapiens) (P45984 whole entry, looked up, the tested form may be a part): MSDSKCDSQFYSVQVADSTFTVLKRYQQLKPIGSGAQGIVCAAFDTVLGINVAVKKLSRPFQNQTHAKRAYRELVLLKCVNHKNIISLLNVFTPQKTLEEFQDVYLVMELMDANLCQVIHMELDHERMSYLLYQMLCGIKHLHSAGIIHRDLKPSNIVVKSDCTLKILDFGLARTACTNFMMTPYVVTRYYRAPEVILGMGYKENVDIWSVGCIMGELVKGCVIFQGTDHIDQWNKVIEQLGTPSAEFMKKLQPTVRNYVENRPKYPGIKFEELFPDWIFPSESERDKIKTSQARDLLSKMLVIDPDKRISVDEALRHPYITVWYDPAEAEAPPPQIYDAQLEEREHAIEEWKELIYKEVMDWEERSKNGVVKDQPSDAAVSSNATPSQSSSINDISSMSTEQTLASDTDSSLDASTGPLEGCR
Sequence of High affinity nerve growth factor receptor (Homo sapiens) (P04629 33-796 limits assumed): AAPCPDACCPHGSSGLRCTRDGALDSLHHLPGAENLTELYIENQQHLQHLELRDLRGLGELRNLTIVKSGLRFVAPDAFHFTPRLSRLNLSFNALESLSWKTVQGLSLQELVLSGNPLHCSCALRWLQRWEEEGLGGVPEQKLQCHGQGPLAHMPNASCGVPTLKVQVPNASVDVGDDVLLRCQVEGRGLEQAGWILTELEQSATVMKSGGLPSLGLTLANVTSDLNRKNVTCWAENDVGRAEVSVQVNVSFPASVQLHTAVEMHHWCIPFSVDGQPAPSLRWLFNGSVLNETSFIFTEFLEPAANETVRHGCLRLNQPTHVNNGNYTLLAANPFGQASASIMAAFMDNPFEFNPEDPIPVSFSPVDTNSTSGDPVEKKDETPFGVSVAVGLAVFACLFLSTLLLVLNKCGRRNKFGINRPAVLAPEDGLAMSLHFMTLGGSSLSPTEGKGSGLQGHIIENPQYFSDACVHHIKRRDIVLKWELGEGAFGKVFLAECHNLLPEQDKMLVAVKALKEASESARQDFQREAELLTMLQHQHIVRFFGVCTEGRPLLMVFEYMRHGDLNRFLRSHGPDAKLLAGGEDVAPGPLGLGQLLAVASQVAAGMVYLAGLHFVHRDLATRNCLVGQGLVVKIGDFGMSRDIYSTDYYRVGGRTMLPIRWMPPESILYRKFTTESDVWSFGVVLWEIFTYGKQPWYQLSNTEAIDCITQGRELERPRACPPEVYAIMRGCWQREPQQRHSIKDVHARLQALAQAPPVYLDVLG
Sequence of Serine/threonine-protein kinase pim-2 (Homo sapiens) (Q9P1W9 whole entry, looked up, the tested form may be a part): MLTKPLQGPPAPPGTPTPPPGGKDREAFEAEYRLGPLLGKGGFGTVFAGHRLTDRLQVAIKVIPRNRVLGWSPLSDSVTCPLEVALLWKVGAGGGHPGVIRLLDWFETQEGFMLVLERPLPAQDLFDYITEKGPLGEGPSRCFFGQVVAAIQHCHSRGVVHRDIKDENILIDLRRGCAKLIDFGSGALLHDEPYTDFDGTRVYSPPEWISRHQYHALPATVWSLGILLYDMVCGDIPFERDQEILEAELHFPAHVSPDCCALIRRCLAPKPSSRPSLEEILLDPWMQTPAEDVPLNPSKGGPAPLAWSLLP
Sequence of Cyclin-dependent kinase 3 (Homo sapiens) (Q00526 whole entry, looked up, the tested form may be a part): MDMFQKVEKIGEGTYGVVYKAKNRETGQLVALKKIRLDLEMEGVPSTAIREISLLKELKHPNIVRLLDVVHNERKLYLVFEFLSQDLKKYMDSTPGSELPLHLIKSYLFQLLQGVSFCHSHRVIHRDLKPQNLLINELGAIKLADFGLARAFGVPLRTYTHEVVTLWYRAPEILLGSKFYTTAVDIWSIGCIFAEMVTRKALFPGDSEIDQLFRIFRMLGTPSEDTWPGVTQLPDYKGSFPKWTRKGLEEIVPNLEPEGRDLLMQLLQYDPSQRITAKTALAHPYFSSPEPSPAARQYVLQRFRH

`O=C1C2=C(C(=O)c3c(O)ccc(O)c31)[C@@H](O)[C@@H](O)[C@@H](O)C2` gave an Activity [1] of 100%, an Activity [2] of 53% and an Activity [3] of 88%. It also gave an Activity [4] of 87%, an Activity [5] of 84% and an Activity [6] of 88%. The Activity [7] was 36%, the Activity [8] was 100% and the Activity [9] was 84%. It also gave an Activity [10] of 87%, a % of MOE kinase hits [11] of 29% and an Activity [12] of 91%. For the same compound, the Activity [13] was 92%, the Activity [14] was 84% and the Activity [15] was 78%. The Activity [16] was 78%, the IC50 [17] was 19.2 µM and the % of MOE kinase hits [18] was 29%. The Activity [19] was 89%, the Activity [20] was 54% and the Activity [21] was 53%. For the same compound, the Activity [22] was 93%, the Activity [23] was 100% and the Activity [24] was 76%. It also gave an Activity [25] of 100%.
